{
  "source": "ChEMBL document CHEMBL2069262",
  "about": "“Stimulation of Glucose-Dependent Insulin Secretion by a Potent, Selective sst3 Antagonist” (ACS Med Chem Lett, 2012)",
  "key": {"[1]": {"target": "T1, Somatostatin receptor type 3 (Homo sapiens, UniProt P32745)", "T1 sequence (P32745 whole entry)": "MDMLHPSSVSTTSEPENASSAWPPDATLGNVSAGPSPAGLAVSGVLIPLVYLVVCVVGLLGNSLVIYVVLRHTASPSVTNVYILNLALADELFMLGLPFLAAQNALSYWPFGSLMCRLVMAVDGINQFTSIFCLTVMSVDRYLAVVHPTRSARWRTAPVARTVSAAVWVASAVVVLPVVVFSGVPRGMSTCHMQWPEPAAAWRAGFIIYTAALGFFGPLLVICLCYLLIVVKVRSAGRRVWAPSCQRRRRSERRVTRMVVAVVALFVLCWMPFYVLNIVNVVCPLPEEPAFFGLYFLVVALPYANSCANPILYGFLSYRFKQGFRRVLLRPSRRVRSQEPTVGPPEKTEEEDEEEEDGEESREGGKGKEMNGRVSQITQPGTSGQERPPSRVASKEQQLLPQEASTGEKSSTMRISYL", "experiment": "Displacement of [125I]SS-14 from human SST3 receptor expressed in CHO cells after 60 mins by scintillation counting", "assay_type": "cell-based"}, "[2]": {"target": "T1, Somatostatin receptor type 3", "assay_type": "functional, cell-based, CHO"}, "[3]": {"target": "Somatostatin receptor type 1 (Homo sapiens, UniProt P30872)", "sequence (P30872 whole entry)": "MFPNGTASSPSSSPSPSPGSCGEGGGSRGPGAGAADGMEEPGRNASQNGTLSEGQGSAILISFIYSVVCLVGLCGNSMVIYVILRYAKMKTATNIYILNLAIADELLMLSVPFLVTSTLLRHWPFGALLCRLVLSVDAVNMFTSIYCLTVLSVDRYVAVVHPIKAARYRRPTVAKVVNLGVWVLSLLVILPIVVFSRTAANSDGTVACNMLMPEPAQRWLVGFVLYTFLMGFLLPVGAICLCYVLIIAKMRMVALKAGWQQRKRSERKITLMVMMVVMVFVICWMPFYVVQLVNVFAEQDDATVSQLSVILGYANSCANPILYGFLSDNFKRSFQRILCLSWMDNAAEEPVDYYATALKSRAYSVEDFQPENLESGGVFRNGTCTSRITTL", "experiment": "Binding affinity to human SST1 receptor expressed in CHO cells", "assay_type": "cell-based"}, "[4]": {"target": "Somatostatin receptor type 2 (Homo sapiens, UniProt P30874)", "sequence (P30874 whole entry)": "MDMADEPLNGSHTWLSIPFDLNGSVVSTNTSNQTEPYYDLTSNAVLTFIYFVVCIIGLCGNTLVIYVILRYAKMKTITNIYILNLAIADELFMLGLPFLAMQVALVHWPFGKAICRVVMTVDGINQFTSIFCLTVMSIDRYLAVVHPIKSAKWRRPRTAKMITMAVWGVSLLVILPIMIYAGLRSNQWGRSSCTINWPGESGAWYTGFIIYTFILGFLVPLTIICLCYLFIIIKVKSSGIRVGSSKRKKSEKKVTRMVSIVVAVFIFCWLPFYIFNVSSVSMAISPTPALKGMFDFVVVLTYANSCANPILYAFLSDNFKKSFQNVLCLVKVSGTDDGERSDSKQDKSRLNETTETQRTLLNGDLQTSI", "experiment": "Binding affinity to human SST2 receptor expressed in CHO cells", "assay_type": "cell-based"}, "[5]": {"target": "Somatostatin receptor type 4 (Homo sapiens, UniProt P31391)", "sequence (P31391 whole entry)": "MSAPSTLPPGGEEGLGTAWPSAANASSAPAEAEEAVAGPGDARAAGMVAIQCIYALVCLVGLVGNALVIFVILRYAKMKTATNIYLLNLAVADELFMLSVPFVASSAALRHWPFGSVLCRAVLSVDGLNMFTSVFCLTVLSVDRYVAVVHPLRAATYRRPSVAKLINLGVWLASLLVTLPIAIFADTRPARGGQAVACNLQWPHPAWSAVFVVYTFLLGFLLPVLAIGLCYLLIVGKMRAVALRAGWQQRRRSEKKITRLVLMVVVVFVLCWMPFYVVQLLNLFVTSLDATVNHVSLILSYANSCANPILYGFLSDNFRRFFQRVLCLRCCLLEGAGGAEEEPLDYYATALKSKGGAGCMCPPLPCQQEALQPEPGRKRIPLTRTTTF", "experiment": "Binding affinity to human SST4 receptor expressed in CHO cells", "assay_type": "cell-based"}, "[6]": {"target": "Somatostatin receptor type 5 (Homo sapiens, UniProt P35346)", "sequence (P35346 whole entry)": "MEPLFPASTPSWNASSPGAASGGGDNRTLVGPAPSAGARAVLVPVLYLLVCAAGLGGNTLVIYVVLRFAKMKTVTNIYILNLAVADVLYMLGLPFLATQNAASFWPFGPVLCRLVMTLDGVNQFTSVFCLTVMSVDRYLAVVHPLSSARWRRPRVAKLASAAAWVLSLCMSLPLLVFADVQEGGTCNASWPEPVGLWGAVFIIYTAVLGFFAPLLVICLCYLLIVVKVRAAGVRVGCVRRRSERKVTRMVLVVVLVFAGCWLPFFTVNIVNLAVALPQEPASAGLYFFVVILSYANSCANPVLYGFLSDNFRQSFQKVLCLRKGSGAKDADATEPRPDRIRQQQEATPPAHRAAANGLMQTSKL", "experiment": "Binding affinity to human SST5 receptor expressed in CHO cells", "assay_type": "cell-based"}, "[7]": {"target": "T2, Somatostatin receptor type 3 (Mus musculus, UniProt P30935)", "T2 sequence (P30935 whole entry)": "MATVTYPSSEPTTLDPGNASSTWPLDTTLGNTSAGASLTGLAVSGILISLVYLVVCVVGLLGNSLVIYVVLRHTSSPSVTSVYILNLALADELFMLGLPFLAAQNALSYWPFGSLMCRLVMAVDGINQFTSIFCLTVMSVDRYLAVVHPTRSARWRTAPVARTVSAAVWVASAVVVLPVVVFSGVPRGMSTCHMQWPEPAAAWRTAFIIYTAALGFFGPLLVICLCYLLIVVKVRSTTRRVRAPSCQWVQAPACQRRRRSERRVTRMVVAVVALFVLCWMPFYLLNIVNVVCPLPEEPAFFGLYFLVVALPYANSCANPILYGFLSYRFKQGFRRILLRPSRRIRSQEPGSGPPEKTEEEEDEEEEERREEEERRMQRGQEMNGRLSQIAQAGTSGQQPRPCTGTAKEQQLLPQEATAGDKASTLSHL", "experiment": "Displacement of [125I]SS-14 from mouse SST3 receptor expressed in CHO cells after 60 mins by scintillation counting", "assay_type": "cell-based", "how_it_was_run": "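Competition binding at mouse sst3, read at steady-state equilibrium. Read-out is IC50.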"}, "[8]": {"target": "T2, Somatostatin receptor type 3", "experiment": "Antagonist activity at mouse SST3 receptor expressed in CHO cells assessed as inhibition of forskolin/SS-14-stimulated cAMP accumulation preincubated for 15 mins before SS-14 challenge measured after 1 hr by time-resolved fluorescence analysis", "assay_type": "functional, cell-based", "how_it_was_run": "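Functional antagonism at mouse sst3 against SS-14, run as a cAMP accumulation challenge after the test molecule is prebound. Read-out is IC50.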"}, "[9]": {"target": "Somatostatin receptor type 1 (Mus musculus, UniProt P30873)", "sequence (P30873 whole entry)": "as the sequence (P30872 whole entry) above, with G25A, G26C, A32S, T385A, T389S counted along it", "experiment": "Binding affinity to mouse SST1 receptor expressed in CHO cells", "assay_type": "cell-based"}, "[10]": {"target": "Somatostatin receptor type 2 (Mus musculus, UniProt P30875)", "sequence (P30875 whole entry)": "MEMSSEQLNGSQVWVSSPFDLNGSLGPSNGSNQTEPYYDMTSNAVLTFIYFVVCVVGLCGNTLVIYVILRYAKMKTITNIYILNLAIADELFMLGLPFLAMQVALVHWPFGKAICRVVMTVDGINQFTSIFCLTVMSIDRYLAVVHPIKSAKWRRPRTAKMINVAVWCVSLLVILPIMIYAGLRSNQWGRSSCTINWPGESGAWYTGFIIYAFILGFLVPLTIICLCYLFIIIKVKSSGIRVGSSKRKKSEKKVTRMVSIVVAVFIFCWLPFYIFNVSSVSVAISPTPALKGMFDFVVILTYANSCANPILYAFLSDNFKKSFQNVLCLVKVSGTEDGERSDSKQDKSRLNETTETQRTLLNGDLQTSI", "experiment": "Binding affinity to mouse SST2 receptor expressed in CHO cells", "assay_type": "cell-based"}, "[11]": {"target": "Somatostatin receptor type 4 (Mus musculus, UniProt P49660)", "sequence (P49660 as listed by the source)": "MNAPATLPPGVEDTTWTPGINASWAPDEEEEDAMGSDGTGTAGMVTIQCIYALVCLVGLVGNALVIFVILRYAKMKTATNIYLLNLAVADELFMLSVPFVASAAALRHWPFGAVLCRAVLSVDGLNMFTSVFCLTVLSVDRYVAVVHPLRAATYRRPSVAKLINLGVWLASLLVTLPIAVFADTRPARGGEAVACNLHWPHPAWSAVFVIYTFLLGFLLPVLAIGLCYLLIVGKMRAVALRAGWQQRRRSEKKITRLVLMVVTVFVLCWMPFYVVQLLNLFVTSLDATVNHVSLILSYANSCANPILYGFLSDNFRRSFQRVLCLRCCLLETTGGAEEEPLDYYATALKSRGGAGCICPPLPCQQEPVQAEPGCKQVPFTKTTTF", "experiment": "Binding affinity to mouse SST4 receptor expressed in CHO cells", "assay_type": "cell-based"}, "[12]": {"target": "T3, Somatostatin receptor type 5 (Mus musculus, UniProt O08858)", "T3 sequence (O08858 whole entry)": "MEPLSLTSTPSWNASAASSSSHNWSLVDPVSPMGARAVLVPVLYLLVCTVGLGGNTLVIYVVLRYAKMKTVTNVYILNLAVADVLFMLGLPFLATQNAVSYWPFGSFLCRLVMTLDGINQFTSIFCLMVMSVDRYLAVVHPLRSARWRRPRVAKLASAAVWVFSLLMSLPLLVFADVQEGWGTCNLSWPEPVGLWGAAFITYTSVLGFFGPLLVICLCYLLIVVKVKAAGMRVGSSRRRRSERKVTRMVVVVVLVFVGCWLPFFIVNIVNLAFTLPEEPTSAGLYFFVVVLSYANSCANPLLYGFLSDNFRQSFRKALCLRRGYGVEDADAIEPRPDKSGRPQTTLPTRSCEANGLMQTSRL", "experiment": "Binding affinity to mouse SST5 receptor expressed in CHO cells", "assay_type": "cell-based"}, "[13]": {"target": "Voltage-gated L-type calcium channel (Homo sapiens, UniProt Q13936+Q13698+Q01668+O60840)", "experiment": "Binding affinity to L-type calcium channel"}, "Mus musculus [14]": {"system": "Mus musculus", "experiment": "Dose normalized AUC in C57BL/6N mouse at 2 mg/kg, po", "assay_type": "ADME, organism-based", "parameters": "dose 2 mg/kg, route oral", "settings": "in vivo"}, "[15]": {"experiment": "Cmax in C57BL/6N mouse at 2 mg/kg, po", "assay_type": "ADME, organism-based", "parameters": "dose 2 mg/kg, route oral", "settings": "in vivo"}, "[16]": {"experiment": "Volume of distribution at steady state in C57BL/6N mouse at 1 mg/kg, iv and 2 mg/kg, po", "assay_type": "ADME, organism-based", "settings": "in vivo, read-out: Vdss"}, "[17]": {"experiment": "Clearance in C57BL/6N mouse at 1 mg/kg, iv and 2 mg/kg, po", "assay_type": "ADME, organism-based", "settings": "in vivo"}, "[18]": {"experiment": "Half life in C57BL/6N mouse at 1 mg/kg, iv and 2 mg/kg, po", "assay_type": "ADME, organism-based", "settings": "in vivo"}, "[19]": {"experiment": "Oral bioavailability in C57BL/6N mouse at 2 mg/kg", "assay_type": "ADME, organism-based", "settings": "in vivo"}, "[20]": {"experiment": "Activation of glucose-stimulated insulin secretion in C57BL/6J mouse pancreatic islets at 10 uM after 1 hr by ELISA in presence of 16 mM glucose relative to DMSO", "assay_type": "functional", "settings": "Pancreatic islet", "how_it_was_run": "(§1)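 Pancreatic islets were isolated from normal C57BL/6J mice. Insulin secretion was measured at 2 and 16 mM glucose. Treatments were test agent at 10 μM, octreotide at 50 nM, the two combined, DMSO as negative control and GLP-1 at 10 nM as positive control. n = 4.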"}, "[21]": {"experiment": "Activation of glucose-stimulated insulin secretion in C57BL/6J mouse pancreatic islets at 10 uM after 1 hr by ELISA in presence of 2 mM glucose", "assay_type": "functional", "settings": "Pancreatic islet", "how_it_was_run": "as §1"}, "[22]": {"experiment": "Activation of glucose-stimulated insulin secretion in C57BL/6J mouse pancreatic islets at 10 uM after 1 hr by ELISA in presence of 16 mM glucose and 50 nM sst3 agonist octreotide", "assay_type": "functional", "settings": "Pancreatic islet", "how_it_was_run": "as §1"}, "Mus musculus [23]": {"system": "Mus musculus", "experiment": "Antidiabetic activity in lean C57BL/6N mouse assessed as reduction in dextrose-induced glucose excursion at 2 mg/kg, po administered 1 hr before dextrose challenge measured by intraperitoneal glucose tolerance test", "assay_type": "functional", "parameters": "scale not given: the % may be the effect or the level left", "how_it_was_run": "(§2)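 Lean C57BL/6N Tac mice were fasted 5–6 h, then given test agent at 2 or 10 mg/kg 1 h before a dextrose challenge. Glucose tolerance was tested with ip dextrose (ipGTT) or oral dextrose (OGTT). Blood glucose excursion was followed and compared with dextrose alone.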"}, "Mus musculus [24]": {"system": "Mus musculus", "experiment": "Antidiabetic activity in po dosed lean C57BL/6N mouse assessed as reduction in dextrose-induced glucose excursion administered 1 hr before dextrose challenge measured by glucose tolerance test", "assay_type": "functional, organism-based", "how_it_was_run": "as §2"}, "Mus musculus [25]": {"system": "Mus musculus", "experiment": "Antidiabetic activity in sst3-wild-type lean C57BL/6N mouse assessed as reduction in dextrose-induced glucose excursion at 10 mg/kg, po administered 1 hr before dextrose challenge measured by intraperitoneal glucose tolerance test", "assay_type": "functional", "parameters": "scale not given: the % may be the effect or the level left", "how_it_was_run": "(§3)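 Wild-type and sst3 knockout mice were studied side by side in an ipGTT. They were predosed with 10 mg/kg 1 h before a 2 g/kg dextrose challenge. Read-out was total blood glucose AUC, compared with dextrose alone.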"}, "Mus musculus [26]": {"system": "Mus musculus", "experiment": "Antidiabetic activity in sst3-knockout lean C57BL/6N mouse assessed as reduction in dextrose-induced glucose excursion at 10 mg/kg, po administered 1 hr before dextrose challenge measured by intraperitoneal glucose tolerance test", "assay_type": "functional, organism-based", "parameters": "dose 10 mg/kg", "how_it_was_run": "as §3"}, "Mus musculus [27]": {"system": "Mus musculus", "experiment": "Antidiabetic activity in wild-type lean C57BL/6N mouse assessed as elevation in plasma insulin level at 10 mg/kg, po administered 1 hr before dextrose challenge measured after 10 mins", "assay_type": "functional", "how_it_was_run": "(§4)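 Wild-type and sst3 knockout mice were predosed at −60 min with 10 mg/kg, then given a dextrose challenge. Plasma insulin was measured 10 min after dextrose. n = 5.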"}, "Mus musculus [28]": {"system": "Mus musculus", "experiment": "Antidiabetic activity in sst3-knockout lean C57BL/6N mouse assessed as elevation in plasma insulin level at 10 mg/kg, po administered 1 hr before dextrose challenge measured after 10 mins", "assay_type": "functional, organism-based", "parameters": "dose 10 mg/kg", "how_it_was_run": "as §4"}, "Mus musculus [29]": {"system": "Mus musculus", "experiment": "Antidiabetic activity in lean C57BL/6N mouse assessed as reduction in dextrose-induced glucose excursion at 10 mg/kg, po administered 1 hr before dextrose challenge measured by intraperitoneal glucose tolerance test", "assay_type": "functional", "parameters": "scale not given: the % may be the effect or the level left", "how_it_was_run": "as §2"}, "Mus musculus [30]": {"system": "Mus musculus", "experiment": "Antidiabetic activity in lean C57BL/6N mouse assessed as reduction in dextrose-induced glucose excursion at 2 mg/kg, po administered 1 hr before dextrose challenge measured by oral glucose tolerance test", "assay_type": "functional", "parameters": "scale not given: the % may be the effect or the level left", "how_it_was_run": "as §2"}, "Mus musculus [31]": {"system": "Mus musculus", "experiment": "Antidiabetic activity in lean C57BL/6N mouse assessed as reduction in dextrose-induced glucose excursion at 10 mg/kg, po administered 1 hr before dextrose challenge measured by oral glucose tolerance test", "assay_type": "functional", "parameters": "scale not given: the % may be the effect or the level left", "how_it_was_run": "as §2"}},
  "note": "pIC50: −log10 of the molar value. Activity calls are given as the source filed them. The calls are words filed in the database; no cut-off is given here.",
  "data": [
    {"smiles": "c1ccc(-c2c[nH]c([C@H]3Cc4c([nH]c5ccccc45)[C@@H](C4CCOCC4)N3)n2)cc1", "values": [
      {"measurement": "pIC50", "setting": "[1]", "value": 7.85},
      {"measurement": "pIC50", "setting": "[2]", "value": 7.66},
      {"measurement": "pIC50", "setting": "[3]", "value": "< 6.00"},
      {"measurement": "pIC50", "setting": "[4]", "value": "< 6.00"},
      {"measurement": "pIC50", "setting": "[5]", "value": "< 6.00"},
      {"measurement": "pIC50", "setting": "[6]", "value": "< 6.00"},
      {"measurement": "pIC50", "setting": "[7]", "value": 8.05},
      {"measurement": "pIC50", "setting": "[8]", "value": 7.80},
      {"measurement": "pIC50", "setting": "[9]", "value": "< 5.00"},
      {"measurement": "pIC50", "setting": "[10]", "value": "< 5.00"},
      {"measurement": "pIC50", "setting": "[11]", "value": "< 5.00"},
      {"measurement": "pIC50", "setting": "[12]", "value": "< 5.00"},
      {"measurement": "IC50", "setting": "[13]", "value": 1900, "unit": "nM"},
      {"measurement": "AUC/dose", "setting": "Mus musculus [14]", "value": 1.3, "unit": "µM·h/mg"},
      {"measurement": "Cmax", "setting": "[15]", "value": 840, "unit": "nM"},
      {"measurement": "Vd", "setting": "[16]", "value": 1.6, "unit": "L/kg"},
      {"measurement": "clearance", "setting": "[17]", "value": 15, "unit": "mL/min/kg"},
      {"measurement": "half-life", "setting": "[18]", "value": 1.6, "unit": "h"},
      {"measurement": "bioavailability", "setting": "[19]", "value": 45, "unit": "%"},
      {"measurement": "Activity", "setting": "[20]", "value": 44, "unit": "%"},
      {"measurement": "Activity", "setting": "[21]", "value": "inactive"},
      {"measurement": "Activity", "setting": "[22]", "value": "Active"},
      {"measurement": "Activity", "setting": "Mus musculus [23]", "value": 58, "unit": "%"},
      {"measurement": "Activity", "setting": "Mus musculus [24]", "value": "Dose-dependent effect"},
      {"measurement": "Activity", "setting": "Mus musculus [25]", "value": 26, "unit": "%"},
      {"measurement": "Activity", "setting": "Mus musculus [26]", "value": "inactive"},
      {"measurement": "Activity", "setting": "Mus musculus [27]", "value": 50, "unit": "%"},
      {"measurement": "Activity", "setting": "Mus musculus [28]", "value": "inactive"},
      {"measurement": "Activity", "setting": "Mus musculus [29]", "value": 78, "unit": "%"},
      {"measurement": "Activity", "setting": "Mus musculus [30]", "value": 66, "unit": "%"},
      {"measurement": "Activity", "setting": "Mus musculus [31]", "value": 67, "unit": "%"}
    ]}
  ]
}
